Reference: ChEMBL document CHEMBL4689842, “EUbOPEN Chemogenomics Library wave 1” (2021)

Key:
HEK-293T = assay: Multiplex assay against HEK293T; type: toxicity, cell-based; details: human;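 for Population Tubulin-Different-Phenotype (%): share of the cells with healthy nuclei that show this phenotype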
Procedure, shortened: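 Phenotypes for tubulin, mitochondrial mass and membrane permeability are expressed as per cents of healthy-nucleus cells. Cells were stained live at seeding with Hoechst33342, BioTracker Green Microtubule Cytoskeleton Dye, MitoTracker Red and Annexin V Alexa Fluor 680, then imaged after compound addition on a CQ1 microscope at 37°C and 5% CO2. Machine-learning gating in CellPathfinder separated Hoechst high-intensity objects from normal cells, divided normal cells by nuclear state (healthy, pyknosed, fragmented) and divided pyknosed cells into mitotic or apoptotic.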

Fibroblast = assay: Incucyte cell viability with human fibroblast; type: toxicity, cell-based; details: 10 µM, compound concentration 10 uM; note: filed as whole numbers so only -1 and 0 and 1 occur
[1] = 12 h, 1 µM, compound concentration 1 uM, replicate 1
[2] = 12 h, 1 µM, compound concentration 1 uM, replicate 2
[3] = 12 h, 10 µM, compound concentration 10 uM, replicate 1
[4] = 12 h, 10 µM, compound concentration 10 uM, replicate 2
[5] = 24 h, 1 µM, compound concentration 1 uM, replicate 1
[6] = 24 h, 1 µM, compound concentration 1 uM, replicate 2
[7] = 24 h, 10 µM, compound concentration 10 uM, replicate 1
[8] = 24 h, 10 µM, compound concentration 10 uM, replicate 2
[9] = 48 h, 1 µM, compound concentration 1 uM, replicate 1
[10] = 48 h, 1 µM, compound concentration 1 uM, replicate 2
[11] = 48 h, 10 µM, compound concentration 10 uM, replicate 1
[12] = 48 h, 10 µM, compound concentration 10 uM, replicate 2

CN(c1cc(C(F)(F)F)nc(OCCC(=O)O)n1)c1cccc2c1CCC2
Population Apoptotic (%) (HEK-293T; [1]): 44%
Population Fragmented Nuclei (%) (HEK-293T; [1]): 21%
Population Healthy Nuclei (%) (HEK-293T; [1]): 34%
Population Hoechst High Intensity Objects (%) (HEK-293T; [1]): 14%
Population Membrane Permeable-Phenotype (%) (HEK-293T; [1]): 3%
Population Mitochondria Different-Phenotype (%) (HEK-293T; [1]): 67%
Population Mitotic Cells (%) (HEK-293T; [1]): 55%
Population Normal (%) (HEK-293T; [1]): 85%
Population Pyknosed Nuclei (%) (HEK-293T; [1]): 44%
Population Tubulin-Different-Phenotype (%) (HEK-293T; [1]): 29%
Total Cell Count (HEK-293T; [1]): 189
Population Apoptotic (%) (HEK-293T; [2]): 12%
Population Fragmented Nuclei (%) (HEK-293T; [2]): 4%
Population Healthy Nuclei (%) (HEK-293T; [2]): 49%
Population Hoechst High Intensity Objects (%) (HEK-293T; [2]): 4%
Population Membrane Permeable-Phenotype (%) (HEK-293T; [2]): 8%
Population Mitochondria Different-Phenotype (%) (HEK-293T; [2]): 15%
Population Mitotic Cells (%) (HEK-293T; [2]): 87%
Population Normal (%) (HEK-293T; [2]): 95%
Population Pyknosed Nuclei (%) (HEK-293T; [2]): 46%
Population Tubulin-Different-Phenotype (%) (HEK-293T; [2]): 14%
Total Cell Count (HEK-293T; [2]): 193
Population Apoptotic (%) (HEK-293T; [3]): 37%
Population Healthy Nuclei (%) (HEK-293T; [3]): 49%
Population Hoechst High Intensity Objects (%) (HEK-293T; [3]): 16%
Population Membrane Permeable-Phenotype (%) (HEK-293T; [3]): 1%
Population Mitochondria Different-Phenotype (%) (HEK-293T; [3]): 69%
Population Mitotic Cells (%) (HEK-293T; [3]): 62%
Population Normal (%) (HEK-293T; [3]): 83%
Population Pyknosed Nuclei (%) (HEK-293T; [3]): 41%
Population Tubulin-Different-Phenotype (%) (HEK-293T; [3]): 28%
Total Cell Count (HEK-293T; [3]): 223
Population Apoptotic (%) (HEK-293T; [4]): 8%
Population Fragmented Nuclei (%) (HEK-293T; [4]): 8%
Population Healthy Nuclei (%) (HEK-293T; [4]): 42%
Population Hoechst High Intensity Objects (%) (HEK-293T; [4]): 2%
Population Membrane Permeable-Phenotype (%) (HEK-293T; [4]): 6%
Population Mitochondria Different-Phenotype (%) (HEK-293T; [4]): 14%
Population Mitotic Cells (%) (HEK-293T; [4]): 91%
Population Normal (%) (HEK-293T; [4]): 97%
Population Pyknosed Nuclei (%) (HEK-293T; [4]): 49%
Population Tubulin-Different-Phenotype (%) (HEK-293T; [4]): 9%
Total Cell Count (HEK-293T; [4]): 233
Population Apoptotic (%) (HEK-293T; [5]): 34%
Population Fragmented Nuclei (%) (HEK-293T; [5]): 18%
Population Healthy Nuclei (%) (HEK-293T; [5]): 30%
Population Hoechst High Intensity Objects (%) (HEK-293T; [5]): 11%
Population Membrane Permeable-Phenotype (%) (HEK-293T; [5]): 1%
Population Mitochondria Different-Phenotype (%) (HEK-293T; [5]): 53%
Population Mitotic Cells (%) (HEK-293T; [5]): 65%
Population Normal (%) (HEK-293T; [5]): 88%
Population Pyknosed Nuclei (%) (HEK-293T; [5]): 51%
Population Tubulin-Different-Phenotype (%) (HEK-293T; [5]): 32%
Total Cell Count (HEK-293T; [5]): 193
Population Apoptotic (%) (HEK-293T; [6]): 21%
Population Fragmented Nuclei (%) (HEK-293T; [6]): 8%
Population Healthy Nuclei (%) (HEK-293T; [6]): 65%
Population Hoechst High Intensity Objects (%) (HEK-293T; [6]): 4%
Population Membrane Permeable-Phenotype (%) (HEK-293T; [6]): 10%
Population Mitochondria Different-Phenotype (%) (HEK-293T; [6]): 13%
Population Mitotic Cells (%) (HEK-293T; [6]): 78%
Population Normal (%) (HEK-293T; [6]): 95%
Population Pyknosed Nuclei (%) (HEK-293T; [6]): 25%
Population Tubulin-Different-Phenotype (%) (HEK-293T; [6]): 28%
Total Cell Count (HEK-293T; [6]): 250
Population Apoptotic (%) (HEK-293T; [7]): 33%
Population Fragmented Nuclei (%) (HEK-293T; [7]): 12%
Population Healthy Nuclei (%) (HEK-293T; [7]): 50%
Population Hoechst High Intensity Objects (%) (HEK-293T; [7]): 11%
Population Membrane Permeable-Phenotype (%) (HEK-293T; [7]): 4%
Population Mitochondria Different-Phenotype (%) (HEK-293T; [7]): 37%
Population Mitotic Cells (%) (HEK-293T; [7]): 66%
Population Normal (%) (HEK-293T; [7]): 88%
Population Pyknosed Nuclei (%) (HEK-293T; [7]): 37%
Population Tubulin-Different-Phenotype (%) (HEK-293T; [7]): 22%
Total Cell Count (HEK-293T; [7]): 256
Population Apoptotic (%) (HEK-293T; [8]): 9%
Population Fragmented Nuclei (%) (HEK-293T; [8]): 2%
Population Healthy Nuclei (%) (HEK-293T; [8]): 68%
Population Hoechst High Intensity Objects (%) (HEK-293T; [8]): 3%
Population Membrane Permeable-Phenotype (%) (HEK-293T; [8]): 3%
Population Mitochondria Different-Phenotype (%) (HEK-293T; [8]): 11%
Population Mitotic Cells (%) (HEK-293T; [8]): 90%
Population Normal (%) (HEK-293T; [8]): 96%
Population Pyknosed Nuclei (%) (HEK-293T; [8]): 29%
Population Tubulin-Different-Phenotype (%) (HEK-293T; [8]): 19%
Total Cell Count (HEK-293T; [8]): 291
Population Apoptotic (%) (HEK-293T; [9]): 45%
Population Fragmented Nuclei (%) (HEK-293T; [9]): 21%
Population Healthy Nuclei (%) (HEK-293T; [9]): 36%
Population Hoechst High Intensity Objects (%) (HEK-293T; [9]): 16%
Population Membrane Permeable-Phenotype (%) (HEK-293T; [9]): 1%
Population Mitochondria Different-Phenotype (%) (HEK-293T; [9]): 22%
Population Mitotic Cells (%) (HEK-293T; [9]): 54%
Population Normal (%) (HEK-293T; [9]): 83%
Population Pyknosed Nuclei (%) (HEK-293T; [9]): 41%
Population Tubulin-Different-Phenotype (%) (HEK-293T; [9]): 24%
Total Cell Count (HEK-293T; [9]): 228
Population Apoptotic (%) (HEK-293T; [10]): 7%
Population Fragmented Nuclei (%) (HEK-293T; [10]): 7%
Population Healthy Nuclei (%) (HEK-293T; [10]): 84%
Population Hoechst High Intensity Objects (%) (HEK-293T; [10]): 3%
Population Membrane Permeable-Phenotype (%) (HEK-293T; [10]): 10%
Population Mitochondria Different-Phenotype (%) (HEK-293T; [10]): 4%
Population Mitotic Cells (%) (HEK-293T; [10]): 92%
Population Normal (%) (HEK-293T; [10]): 96%
Population Pyknosed Nuclei (%) (HEK-293T; [10]): 8%
Population Tubulin-Different-Phenotype (%) (HEK-293T; [10]): 21%
Total Cell Count (HEK-293T; [10]): 472
Population Apoptotic (%) (HEK-293T; [11]): 36%
Population Fragmented Nuclei (%) (HEK-293T; [11]): 15%
Population Healthy Nuclei (%) (HEK-293T; [11]): 56%
Population Hoechst High Intensity Objects (%) (HEK-293T; [11]): 6%
Population Membrane Permeable-Phenotype (%) (HEK-293T; [11]): 1%
Population Mitochondria Different-Phenotype (%) (HEK-293T; [11]): 14%
Population Mitotic Cells (%) (HEK-293T; [11]): 63%
Population Normal (%) (HEK-293T; [11]): 93%
Population Pyknosed Nuclei (%) (HEK-293T; [11]): 27%
Population Tubulin-Different-Phenotype (%) (HEK-293T; [11]): 11%
Total Cell Count (HEK-293T; [11]): 351
Population Apoptotic (%) (HEK-293T; [12]): 10%
Population Fragmented Nuclei (%) (HEK-293T; [12]): 5%
Population Healthy Nuclei (%) (HEK-293T; [12]): 83%
Population Hoechst High Intensity Objects (%) (HEK-293T; [12]): 2%
Population Membrane Permeable-Phenotype (%) (HEK-293T; [12]): 4%
Population Mitochondria Different-Phenotype (%) (HEK-293T; [12]): 3%
Population Mitotic Cells (%) (HEK-293T; [12]): 89%
Population Normal (%) (HEK-293T; [12]): 97%
Population Pyknosed Nuclei (%) (HEK-293T; [12]): 11%
Population Tubulin-Different-Phenotype (%) (HEK-293T; [12]): 12%
Total Cell Count (HEK-293T; [12]): 593
Growth Rate (Fibroblast; 0 h, replicate number 1, timepoint 0 hours): 1
Growth Rate (Fibroblast; 0 h, replicate number 2, timepoint 0 hours): 0
Growth Rate (Fibroblast; 6 h, replicate number 1, timepoint 6 hours): 0
Growth Rate (Fibroblast; 12 h, replicate number 1, timepoint 12 hours): 1
Growth Rate (Fibroblast; 18 h, replicate number 1, timepoint 18 hours): 0
Growth Rate (Fibroblast; 24 h, replicate number 1, timepoint 24 hours): 0
Growth Rate (Fibroblast; 24 h, replicate number 2, timepoint 24 hours): 1
